{"source": "paper PMC11249109", "about": "(Drug Design, Development and Therapy, 2024)", "key": {"Nitric oxide": {"system": "Nitric oxide", "conditions": "read-out: IC50, nitric oxide inhibition; cited from earlier work"}, "SARS-CoV-2": {"system": "SARS-CoV-2", "conditions": "read-out: IC50, anti-SARS-CoV-2 activity; Vero E6 cells; cited from earlier work"}, "[1]": {"conditions": "rats"}, "prostaglandin E2": {"system": "prostaglandin E2", "conditions": "read-out: IC50, prostaglandin E2 inhibition; cited from earlier work"}, "HIV-1 protease": {"system": "HIV-1 protease", "conditions": "read-out: IC50, HIV-1 protease activity; cited from earlier work"}, "[2]": {"conditions": "low solubility but high permeability; cited from earlier work"}, "[3]": {"assay": "Percentage recovery of unchanged panduratin A in urine and feces", "type": "in vivo, Male Wistar rats", "conditions": "rats", "procedure,_shortened": "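Male Wistar rats (n=5/group, fasted 12 h) were dosed with 4.5 mg/kg i.v. (tail vein) or 45 mg/kg oral pure compound, both in 50% DMSO. Urine and feces were collected in metabolic cages at 0–24 and 24–72 h. Feces were bead-homogenised in methanol. Samples were precipitated with methanol containing glycyrrhizin as internal standard and quantified by negative-ESI triple-quadrupole LC-MS (calibration 0.98–1000 μg/L). Recovery is the amount excreted divided by the dose.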"}, "[4]": {"assay": "Detection of panduratin A metabolites by QTOF LCMS in plasma, urine and feces", "type": "in vivo, Male Wistar rats", "conditions": "rats", "procedure,_shortened": "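Male Wistar rats (fasted 12 h) received 4.5 mg/kg test compound i.v. via the lateral tail vein in 50% DMSO. Plasma came from tail-vein blood spun at 5000 g, 10 min, 4°C. Urine and feces were collected in metabolic cages at 0–24 and 24–72 h. Samples were methanol-precipitated and run on QTOF LC-MS with a C18 column at 35 °C and a 0.1% formic acid water/acetonitrile gradient.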"}, "[5]": {"conditions": "45 mg/kg as panduratin A p.o., IC50 from ref 7"}, "[6]": {"conditions": "intravenous administration, 0–72 h"}}, "note": "Several values for one entry are separate records, joined by “and”; a condition that tells them apart may be missing. Equal entries are not always repeated. Where two headings read alike, the source gives them in different places.", "data": [{"compound": "COc1cc(O)c(C(=O)[C@@H]2[C@H](CC=C(C)C)C(C)=CC[C@H]2c2ccccc2)c(O)c1", "note": "[Panduratin A]", "values": [{"measurement": "IC50", "setting": "Nitric oxide", "value": 175, "unit": "nM"}, {"measurement": "IC50", "setting": "SARS-CoV-2", "value": 810, "unit": "nM"}, {"measurement": "plasma concentration after 72 h", "setting": "[1]; 4.5 mg/kg i.v.", "value": 500, "unit": "ng/mL"}, {"measurement": "Cmax of panduratin A relative to in vitro anti-SARS-CoV-2 IC50", "setting": "[1]; [5]", "value": "approximately 15 fold"}, {"measurement": "minimum plasma concentration at 24 h relative to in vitro anti-SARS-CoV-2 IC50", "setting": "[1]; [5]", "value": "approximately 10 fold"}, {"measurement": "plasma concentration after 72 h", "setting": "[1]; 45 mg/kg as panduratin A single p.o.", "value": 500, "unit": "ng/mL"}, {"measurement": "IC50", "setting": "prostaglandin E2", "value": 19.5, "unit": "nM"}, {"measurement": "IC50", "setting": "HIV-1 protease", "value": 18700, "unit": "nM"}, {"measurement": "BCS class", "setting": "[2]", "value": "BCS class II"}, {"measurement": "unchanged panduratin A excreted in urine", "setting": "[3]; [6]", "value": "2 % of the administered dose"}, {"measurement": "unchanged panduratin A excreted via feces", "setting": "[3]; [6]", "value": "25 % of the administered dose"}, {"measurement": "unchanged panduratin A excreted in urine", "setting": "[3]; single oral administration, 0–72 h", "value": "~1 % of the administered dose"}, {"measurement": "unchanged panduratin A excreted in feces, over the experimental groups", "setting": "[3]; summary over i.v. and oral groups", "value": "20–30 % of the administered dose and 22–60 % of the administered dose"}, {"measurement": "glucuronidation form of panduratin A", "setting": "[4]", "value": "not detected"}, {"measurement": "metabolites in plasma or urine (QTOF LCMS)", "setting": "[4]; after i.v. 4.5 mg/kg", "value": "none of the metabolites of panduratin A were detected in plasma or urine"}]}]}
